Several values for one entry are separate records, joined by “and”; a condition that tells them apart may be missing. Identical values can stand only once.
Assays:
Format in all cases: functional
[1] = species on record: Cavia porcellus; assay: Tested for effect on guinea pigs sensitized with (R)-5-Methyl-3-methylene -dihydro -furan-2-one, Number of sensitive animals out of 8 tested
Procedure, shortened: (§1)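 Female albino Hartley guinea pigs (250–300 g) received three 0.1-mL intradermal nuchal injections on alternate days of a 1:1 FCA/saline emulsion with 5% (+)-enantiomer. After 2 weeks rest, 0.25 mL of 1% or 2% methylene chloride solution was deposited on a 2-cm2 circle and read every 24 h. Erythema/swelling was scored 0–3; av = summed intensities divided by animal number.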

[2] = species on record: Cavia porcellus; assay: Tested for effect on guinea pigs sensitized with (S)5-Methyl-3-methylene-dihydro- furan-2-one; Number of sensitive animals out of 8 tested
Procedure, shortened: (§2)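 Sensitization: female albino Hartley guinea pigs (250–300 g) were given three alternate-day 0.1-mL intradermal nuchal injections of 1:1 FCA/saline emulsion containing 5% (−)-enantiomer. Challenge after 2 weeks rest used 0.25 mL of 1% or 2% methylene chloride solution on a 2-cm2 area, read every 24 h. The scale was 0 (none) to 3 (erythema/swelling beyond area); av = summed scores/animals.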

[3] = species on record: Cavia porcellus; assay: Tested for effect on guinea pigs sensitized with (+/-)-5-Methyl-3-methylene-dihydro-furan-2-one, Number of sensitive animals out of 8 tested
Procedure, shortened: (§3)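 Female albino Hartley guinea pigs (250–300 g), sensitized by three intradermal nuchal injections of 0.1 mL on alternate days. The emulsion was 1:1 FCA/saline with 10% racemate (5% of each antipode). After 2 weeks rest, 0.25 mL of 1% or 2% methylene chloride solution was applied to a 2-cm2 area. Reactions were scored 0–3 every 24 h; av = summed scores/animals.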

[4] = species on record: Cavia porcellus; assay: Tested for effect on guinea pigs sensitized with (R)-5-Methyl-3-methylene -dihydro -furan-2-one,av is calculated by adding the test intensity and divided by the number of animals; procedure, shortened: as §1
[5] = species on record: Cavia porcellus; assay: Tested for effect on guinea pigs sensitized with (S)5-Methyl-3-methylene-dihydro- furan-2-one,av is calculated by adding the test intensity and divided by the number of animals; procedure, shortened: as §2
[6] = species on record: Cavia porcellus; assay: Tested for effect on guinea pigs sensitized with (+/-)-5-Methyl-3-methylene-dihydro-furan-2-one, av is calculated by adding the test intensity and divided by the number of animals; procedure, shortened: as §3
[7] = species on record: Cavia porcellus; assay: Tested for effect on guinea pigs sensitized with (R)-5-Methyl-3-methylene -dihydro -furan-2-one, number of animals showing erythema and swelling of the test area; procedure, shortened: as §1
[8] = species on record: Cavia porcellus; assay: Tested for effect on guinea pigs sensitized with (R)-5-Methyl-3-methylene -dihydro -furan-2-one,number of animals showing erythema covering the part of the test area; procedure, shortened: as §1
[9] = species on record: Cavia porcellus; assay: Tested for effect on guinea pigs sensitized with (R)-5-Methyl-3-methylene -dihydro -furan-2-one,number of animals showing erythema covering the whole test area; procedure, shortened: as §1
[10] = species on record: Cavia porcellus; assay: Tested for effect on guinea pigs sensitized with (R)-5-Methyl-3-methylene -dihydro -furan-2-one,number of animals showing no reaction; procedure, shortened: as §1
[11] = species on record: Cavia porcellus; assay: Tested for effect on guinea pigs sensitized with (S)5-Methyl-3-methylene-dihydro- furan-2-one number of animals showing erythema and swelling of the test area.; procedure, shortened: as §2
[12] = species on record: Cavia porcellus; assay: Tested for effect on guinea pigs sensitized with (S)5-Methyl-3-methylene-dihydro- furan-2-one number of animals showing erythema covering the part of the test area; procedure, shortened: as §2
[13] = species on record: Cavia porcellus; assay: Tested for effect on guinea pigs sensitized with (S)5-Methyl-3-methylene-dihydro- furan-2-onenumber of animals showing erythema covering the whole test area; procedure, shortened: as §2
[14] = species on record: Cavia porcellus; assay: Tested for effect on guinea pigs sensitized with (+/-)-5-Methyl-3-methylene-dihydro-furan-2-one number of animals showing erythema and swelling of the test area; procedure, shortened: as §3
[15] = species on record: Cavia porcellus; assay: Tested for effect on guinea pigs sensitized with (+/-)-5-Methyl-3-methylene-dihydro-furan-2-one,number of animals showing erythema covering the part of the test area; procedure, shortened: as §3
[16] = species on record: Cavia porcellus; assay: Tested for effect on guinea pigs sensitized with (+/-)-5-Methyl-3-methylene-dihydro-furan-2-one,number of animals showing erythema covering the whole test area; procedure, shortened: as §3
[17] = species on record: Cavia porcellus; assay: Tested for effect on guinea pigs sensitized with (+/-)-5-Methyl-3-methylene-dihydro-furan-2-one,number of animals showing no reaction; procedure, shortened: as §3
[18] = species on record: Cavia porcellus; assay: Tested for effect on guinea pigs sensitized with (S)5-Methyl-3-methylene-dihydro- furan-2-one number of animals showing no reaction; procedure, shortened: as §2
[19] = species on record: Cavia porcellus; assay: Tested for its effect on guinea pigs sensitized with (R)-5-Methyl-3-methylene -dihydro -furan-2-one, Number of sensitive animals out of 8 tested; procedure, shortened: as §1
[20] = species on record: Cavia porcellus; assay: Tested for its effect on guinea pigs sensitized with (S)5-Methyl-3-methylene-dihydro- furan-2-one; Number of sensitive animals out of 8 tested
Procedure, shortened: (§4)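 Albino female Hartley guinea pigs (250-300 g) got three 0.1 mL intradermal nuchal injections on alternate days of 1:1 FCA-saline emulsion with 5% enantiomer. After 2 weeks rest, 0.25 mL of 1% (enantiomers) or 1% or 2% (racemate) in methylene chloride was applied to a 2-cm2 area. Erythema/swelling scored 0-3 every 24 h; average = summed scores/animals.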

[21] = species on record: Cavia porcellus; assay: Tested for its effect on guinea pigs sensitized with (R)-5-Methyl-3-methylene -dihydro -furan-2-one,av is calculated by adding the test intensity and divided by the number of animals; procedure, shortened: as §1
[22] = species on record: Cavia porcellus; assay: Tested for its effect on guinea pigs sensitized with (+/-)-5-Methyl-3-methylene-dihydro-furan-2-one, Number of sensitive animals out of 8 tested; procedure, shortened: as §3
[23] = species on record: Cavia porcellus; assay: Tested for its effect on guinea pigs sensitized with (S)5-Methyl-3-methylene-dihydro- furan-2-one,av is calculated by adding the test intensity and divided by the number of animals; procedure, shortened: as §4
[24] = species on record: Cavia porcellus; assay: Tested for its effect on guinea pigs sensitized with (+/-)-5-Methyl-3-methylene-dihydro-furan-2-one, av is calculated by adding the test intensity and divided by the number of animals; procedure, shortened: as §3
[25] = species on record: Cavia porcellus; assay: Tested for its effect on guinea pigs sensitized with (+/-)-5-Methyl-3-methylene-dihydro-furan-2-one,number of animals showing no reaction; procedure, shortened: as §3
[26] = species on record: Cavia porcellus; assay: Tested for its effect on guinea pigs sensitized with (R)-5-Methyl-3-methylene -dihydro -furan-2-one, number of animals showing erythema and swelling of the test area; procedure, shortened: as §1
[27] = species on record: Cavia porcellus; assay: Tested for its effect on guinea pigs sensitized with (R)-5-Methyl-3-methylene -dihydro -furan-2-one,number of animals showing erythema covering the part of the test area; procedure, shortened: as §4
[28] = species on record: Cavia porcellus; assay: Tested for its effect on guinea pigs sensitized with (R)-5-Methyl-3-methylene -dihydro -furan-2-one,number of animals showing erythema covering the whole test area; procedure, shortened: as §4
[29] = species on record: Cavia porcellus; assay: Tested for its effect on guinea pigs sensitized with (R)-5-Methyl-3-methylene -dihydro -furan-2-one,number of animals showing no reaction; procedure, shortened: as §4
[30] = species on record: Cavia porcellus; assay: Tested for its effect on guinea pigs sensitized with (S)5-Methyl-3-methylene-dihydro- furan-2-one number of animals showing erythema and swelling of the test area.; procedure, shortened: as §4
[31] = species on record: Cavia porcellus; assay: Tested for its effect on guinea pigs sensitized with (S)5-Methyl-3-methylene-dihydro- furan-2-one number of animals showing erythema covering the part of the test area; procedure, shortened: as §4
[32] = species on record: Cavia porcellus; assay: Tested for its effect on guinea pigs sensitized with (S)5-Methyl-3-methylene-dihydro- furan-2-one number of animals showing no reaction; procedure, shortened: as §4
[33] = species on record: Cavia porcellus; assay: Tested for its effect on guinea pigs sensitized with (S)5-Methyl-3-methylene-dihydro- furan-2-onenumber of animals showing erythema covering the whole test area; procedure, shortened: as §4
[34] = species on record: Cavia porcellus; assay: Tested for its effect on guinea pigs sensitized with (+/-)-5-Methyl-3-methylene-dihydro-furan-2-one number of animals showing erythema and swelling of the test area; procedure, shortened: as §3
[35] = species on record: Cavia porcellus; assay: Tested for its effect on guinea pigs sensitized with (+/-)-5-Methyl-3-methylene-dihydro-furan-2-one,number of animals showing erythema covering the part of the test area; procedure, shortened: as §3
[36] = species on record: Cavia porcellus; assay: Tested for its effect on guinea pigs sensitized with (+/-)-5-Methyl-3-methylene-dihydro-furan-2-one,number of animals showing erythema covering the whole test area; procedure, shortened: as §3
[37] = species on record: Cavia porcellus; assay: Tested for effect on guinea pigs sensitized with (+/-)-5-Methyl-3- methylene-dihydro-furan-2-one; Number of sensitive animals out of 8 tested; procedure, shortened: as §3
[38] = species on record: Cavia porcellus; assay: Tested for effect on guinea pigs sensitized with (R)5-Methyl-3- methylene-dihydro-furan-2-one; Number of sensitive animals out of 8 tested; procedure, shortened: as §1
[39] = species on record: Cavia porcellus; assay: Tested for effect on guinea pigs sensitized with (R)-5-Methyl-3-methylene-dihydro-furan-2-one; Number of sensitive animals out of 8 tested; procedure, shortened: as §1
[40] = species on record: Cavia porcellus; assay: Tested for effect on guinea pigs sensitized with (S)5-Methyl-3- methylene-dihydro-furan-2-one; Number of sensitive animals out of 8 tested; procedure, shortened: as §2
[41] = species on record: Cavia porcellus; assay: Tested for effect on guinea pigs sensitized with (+/-)-5-Methyl-3- methylene-dihydro-furan-2-one and av is calculated by adding the test intensity and divided by the number of animals; procedure, shortened: as §3
[42] = species on record: Cavia porcellus; assay: Tested for effect on guinea pigs sensitized with (R)5-Methyl-3- methylene-dihydro-furan-2-one and av is calculated by adding the test intensity and divided by the number of animals; procedure, shortened: as §1
[43] = species on record: Cavia porcellus; assay: Tested for effect on guinea pigs sensitized with (S)5-Methyl-3- methylene-dihydro-furan-2-one and av is calculated by adding the test intensity and divided by the number of animals; procedure, shortened: as §2
[44] = species on record: Cavia porcellus; assay: Tested for effect on guinea pigs sensitized with (+/-)-5-Methyl-3- methylene-dihydro-furan-2-one; Number of sensitive animals; procedure, shortened: as §3
[45] = species on record: Cavia porcellus; assay: Tested for effect on guinea pigs sensitized with (R)5-Methyl-3- methylene-dihydro-furan-2-one and number of animals showing erythema covering the part of the test area; procedure, shortened: as §1
[46] = species on record: Cavia porcellus; assay: Tested for effect on guinea pigs sensitized with (R)5-Methyl-3- methylene-dihydro-furan-2-one and number of animals showing erythema covering the whole test area; procedure, shortened: as §1
[47] = species on record: Cavia porcellus; assay: Tested for effect on guinea pigs sensitized with (+/-)-5-Methyl-3- methylene-dihydro-furan-2-one and number of animals showing erythema and swelling of the test area; procedure, shortened: as §3
[48] = species on record: Cavia porcellus; assay: Tested for effect on guinea pigs sensitized with (+/-)-5-Methyl-3- methylene-dihydro-furan-2-one and number of animals showing erythema covering the part of the test area; procedure, shortened: as §3
[49] = species on record: Cavia porcellus; assay: Tested for effect on guinea pigs sensitized with (+/-)-5-Methyl-3- methylene-dihydro-furan-2-one and number of animals showing erythema covering the whole test area; procedure, shortened: as §3
[50] = species on record: Cavia porcellus; assay: Tested for effect on guinea pigs sensitized with (+/-)-5-Methyl-3- methylene-dihydro-furan-2-one and number of animals showing no reaction; procedure, shortened: as §3
[51] = species on record: Cavia porcellus; assay: Tested for effect on guinea pigs sensitized with (R)5-Methyl-3 -methylene-dihydro-furan-2-one and number of animals showing erythema covering the part of the test area; procedure, shortened: as §1
[52] = species on record: Cavia porcellus; assay: Tested for effect on guinea pigs sensitized with (R)5-Methyl-3 -methylene-dihydro-furan-2-one and number of animals showing erythema covering the whole test area; procedure, shortened: as §1
[53] = species on record: Cavia porcellus; assay: Tested for effect on guinea pigs sensitized with (S)5-Methyl-3 -methylene-dihydro-furan-2-one and number of animals showing erythema covering the whole test area; procedure, shortened: as §2
[54] = species on record: Cavia porcellus; assay: Tested for effect on guinea pigs sensitized with (S)5-Methyl-3- methylene-dihydro-furan-2-one and number of animals showing erythema covering the whole test area; procedure, shortened: as §2
[55] = species on record: Cavia porcellus; assay: Tested for effect on guinea pigs sensitized with (S)5-Methyl-3- methylene-dihydro-furan-2-one and number of animals showing no reaction; procedure, shortened: as §2

SMILES: C=C1C[C@@H](C)OC1=O
- No. of sensitive animals [1]: 8
- No. of sensitive animals [2]: 8
- No. of sensitive animals [3]: 8
- av [4]: 1.3
- av [5]: 0.8
- av [6]: 1.7
- Skin tests intensity [7]: 3
- Skin tests intensity [8]: 1
- Skin tests intensity [9]: 4
- Skin tests intensity [10]: 0
- Skin tests intensity [11]: 0
- Skin tests intensity [12]: 3
- Skin tests intensity [13]: 5
- Skin tests intensity [14]: 6
- Skin tests intensity [15]: 1
- Skin tests intensity [16]: 1
- Skin tests intensity [17]: 0
- Skin tests intensity [18]: 0

SMILES: C=C1C[C@H](C)OC1=O
- No. of sensitive animals [19]: 5
- No. of sensitive animals [20]: 8
- av [21]: 0.4
- No. of sensitive animals [22]: 8
- av [23]: 0.9
- av [24]: 1.8
- Skin tests intensity [25]: 0
- Skin tests intensity [26]: 0
- Skin tests intensity [27]: 3
- Skin tests intensity [28]: 2
- Skin tests intensity [29]: 3
- Skin tests intensity [30]: 0
- Skin tests intensity [31]: 1
- Skin tests intensity [32]: 0
- Skin tests intensity [33]: 7
- Skin tests intensity [34]: 6
- Skin tests intensity [35]: 0
- Skin tests intensity [36]: 2

SMILES: C=C1CC(C)OC1=O (stereo not given)
- No. of sensitive animals [37]: 8
- No. of sensitive animals [38]: 6
- No. of sensitive animals [39]: 8
- No. of sensitive animals [40]: 8
- av [41]: 1.8 and 1.5
- av [42]: 1.8 and 0.7
- av [43]: 1.9 and 0.9
- No. of sensitive animals [44]: 8
- Skin tests intensity [45]: 1
- Skin tests intensity [46]: 5
- Skin tests intensity [47]: 6 and 4
- Skin tests intensity [48]: 0
- Skin tests intensity [49]: 2 and 4
- Skin tests intensity [50]: 0
- Skin tests intensity [51]: 0
- Skin tests intensity [52]: 2
- Skin tests intensity [53]: 1
- Skin tests intensity [54]: 7
- Skin tests intensity [55]: 0
